Calls of active or inactive are those of the source. The calls are words filed in the database; no cut-off is given here.
Tests used:
[1] = system: PC-3; assay: Induction of apoptosis in human PC3 cells assessed as early apoptotic cells at 1 uM by annexin V/PI staining (reference value: 5.6%); format: functional
[2] = system: SK-BR-3; assay: Reduction in HER2 mRNA expression in human SKBR3 cells after 24 hrs by RT-PCR analysis; format: functional, cell-based
Outline: (§1)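 PC-3, PC-3/CA-ILK, SKBR3 and SKBR3/CA-ILK cells treated 24 h in 5% FBS medium; total RNA from 1 × 10^6 cells by Trizol, 1 μg reverse-transcribed, then PCR with gene-specific primers and β-actin reference.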

[3] = target: Tyrosine-protein kinase JAK2 (Homo sapiens) (UniProt O60674); assay: Inhibition of Jak2 at 5 uM assessed as remaining activity
Outline: (§2)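 Panel of 20 recombinant kinases, profiled by a commercial vendor.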

[4] = target: Protein kinase C alpha type (Homo sapiens) (UniProt P17252); assay: Inhibition of PKCalpha at 5 uM assessed as remaining activity
[5] = target: T1, Scaffold protein ILK (Homo sapiens) (UniProt Q13418); assay: Inhibition of ILK in human PC3 cells assessed as decrease in phosphorylated p38 concentration by Western blot analysis; format: cell-based; settings: PC-3
T1 sequence (whole entry): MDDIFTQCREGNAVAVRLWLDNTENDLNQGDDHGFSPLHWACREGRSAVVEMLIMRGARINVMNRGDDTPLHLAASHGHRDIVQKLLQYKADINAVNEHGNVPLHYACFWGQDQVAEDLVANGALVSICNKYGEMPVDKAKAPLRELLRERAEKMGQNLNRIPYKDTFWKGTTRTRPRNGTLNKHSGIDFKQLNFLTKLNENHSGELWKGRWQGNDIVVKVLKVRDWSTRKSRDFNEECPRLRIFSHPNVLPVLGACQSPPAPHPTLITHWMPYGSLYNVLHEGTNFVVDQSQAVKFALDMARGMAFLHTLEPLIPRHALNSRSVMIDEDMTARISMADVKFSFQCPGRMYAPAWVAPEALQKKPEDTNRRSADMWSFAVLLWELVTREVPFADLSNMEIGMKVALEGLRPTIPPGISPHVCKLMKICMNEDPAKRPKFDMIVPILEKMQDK
Outline: (§3)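 PC-3 cells exposed to graded concentrations for 24 h in 5% FBS medium. Immunoblotting for phospho-Tyr397-FAK, ERK1/2, p38 and JNK. Lysis in 1% SDS buffer, primary antibody 1:1000 at 4°C for 2 h, ECL. Three independent experiments.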

[6] = system: Mus musculus; assay: Inhibition of phosphorylation of Thr-308-Akt in human PC3 cells xenografted nude mouse tumor lysate at 25 mg/kg, po administered for 35 days by Western blot analysis; format: functional, organism-based; design: dose 25 mg/kg; settings: Neoplasm, PC-3
Outline: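 Tumors harvested at terminal sacrifice after 35 days of daily oral dosing, snap-frozen and stored at -80°C; lysates immunoblotted, three representative tumors per group.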

[7] = system: HMEC; assay: Antiproliferative activity against human HMEC cells at 1 to 5 uM by MTT assay; format: cell-based
Outline: (§4)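 Cancer lines seeded 5000/well and nonmalignant PrEC/MEC 8000/well in 10% FBS, 24 h before treatment. Compound exposure 24 h in 5% FBS medium, 0.1% final DMSO. MTT (0.25 mg/mL) for 1 h at 37°C, dye solubilized in DMSO, absorbance read at 570 nm. Mean ± SD, n = 6.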

[8] = system: PC-3; assay: Reduction in YB-1 concentration in human PC3 cells expressing constitutively active ILK after 24 hrs by Western blot analysis; format: functional, cell-based
Outline: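 PC-3 versus stable PC-3/CA-ILK, or SKBR3 versus transient SKBR3/CA-ILK (electroporation, used 48 h after), treated 24 h in 5% FBS medium; immunoblotting with ECL; representative of three experiments.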

[9] = system: 3-phosphoinositide dependent protein kinase-2, PDK2; assay: Inhibition of PDK2 in human MDA-MB-231 cells assessed as Akt Ser-473 dephosphorylation by Western blot analysis; format: functional, cell-based
Outline: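 Cells exposed 24 h in 5% FBS medium, final DMSO 0.1%; lysed in 1% SDS/10 mM EDTA/50 mM Tris pH 8.1, equal protein on SDS-PAGE, nitrocellulose, primary antibody 1:1000 at 4°C for 2 h, HRP secondary 1:5000, ECL detection; blots representative of three independent experiments.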

[10] = target: Mast/stem cell growth factor receptor Kit (Homo sapiens) (UniProt P10721); assay: Inhibition of cKit at 5 uM assessed as remaining activity
Sequence of Mast/stem cell growth factor receptor Kit (Homo sapiens) (P10721 whole entry): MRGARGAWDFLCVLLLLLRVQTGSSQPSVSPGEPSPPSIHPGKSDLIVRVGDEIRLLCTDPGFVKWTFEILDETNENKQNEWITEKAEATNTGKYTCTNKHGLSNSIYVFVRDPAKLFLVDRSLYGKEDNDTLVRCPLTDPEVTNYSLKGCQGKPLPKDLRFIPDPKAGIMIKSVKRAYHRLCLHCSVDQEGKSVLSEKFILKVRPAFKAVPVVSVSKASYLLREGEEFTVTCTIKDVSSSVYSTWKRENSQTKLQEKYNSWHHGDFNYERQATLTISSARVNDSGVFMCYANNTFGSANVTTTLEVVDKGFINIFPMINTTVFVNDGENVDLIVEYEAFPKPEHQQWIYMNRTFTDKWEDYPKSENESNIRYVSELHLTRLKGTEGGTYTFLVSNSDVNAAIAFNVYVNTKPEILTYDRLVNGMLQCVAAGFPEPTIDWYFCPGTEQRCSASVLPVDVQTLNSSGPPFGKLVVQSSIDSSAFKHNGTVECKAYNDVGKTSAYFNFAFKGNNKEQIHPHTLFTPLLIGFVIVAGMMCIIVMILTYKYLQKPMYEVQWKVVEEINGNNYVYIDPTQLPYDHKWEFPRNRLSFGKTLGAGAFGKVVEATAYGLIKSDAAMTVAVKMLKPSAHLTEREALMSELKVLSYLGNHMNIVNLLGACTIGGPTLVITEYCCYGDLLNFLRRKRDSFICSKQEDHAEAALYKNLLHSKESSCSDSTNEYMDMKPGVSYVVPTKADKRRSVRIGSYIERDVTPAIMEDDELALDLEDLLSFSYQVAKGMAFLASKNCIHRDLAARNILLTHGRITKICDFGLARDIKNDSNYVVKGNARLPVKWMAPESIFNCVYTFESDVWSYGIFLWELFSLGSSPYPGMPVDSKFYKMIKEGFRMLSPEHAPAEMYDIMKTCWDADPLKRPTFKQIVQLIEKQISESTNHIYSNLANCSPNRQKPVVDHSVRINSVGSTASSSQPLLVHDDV

[11] = system: Mus musculus; assay: Decrease in phosphorylation of GSK3-beta in human PC3 cells xenografted nude mouse tumor lysate at 25 mg/kg, po administered for 35 days by Western blot analysis; format: functional, organism-based; design: dose 25 mg/kg; settings: Neoplasm, PC-3
Outline: (§5)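 Male NCr athymic nude mice, 5–7 weeks, with s.c. PC-3 xenografts (0.5 × 10^6 cells in 50% Matrigel), dosed by oral gavage once daily for 35 days. Vehicle 0.5% methylcellulose, 0.1% Tween 80 in water, 10 μL/g. Tumors snap-frozen at sacrifice; three tumors per group immunoblotted.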

[12] = system: PC-3; assay: Antiproliferative activity against human PC3 cells assessed as suppression of cell viability by MTT assay; format: functional, cell-based; outline: as §4
[13] = system: Mus musculus; assay: Toxicity in nude mouse assessed as weight loss at 25 mg/kg, po administered for 35 days; format: organism-based; design: dose 25 mg/kg, route oral; settings: in vivo, 840 h
Outline: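 Male NCr nude mice bearing s.c. PC-3 tumors, dosed once daily by oral gavage in 0.5% methylcellulose/0.1% Tween 80 vehicle, 10 μL/g, for 35 days; body weight recorded weekly.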

[14] = system: PC-3; assay: Reduction in YB-1 mRNA expression in human PC3 cells after 24 hrs by RT-PCR analysis; format: functional, cell-based; outline: as §1
[15] = system: Mus musculus; assay: Decrease in phosphorylation of HER2 in human PC3 cells xenografted nude mouse tumor lysate at 25 mg/kg, po administered for 35 days by Western blot analysis; format: functional, organism-based; design: dose 25 mg/kg; settings: Neoplasm, PC-3; outline: as §5
[16] = target: T1, Scaffold protein ILK (Homo sapiens); assay: Inhibition of ILK in human PC3 cells assessed as decrease in phosphorylated JNK concentration by Western blot analysis; format: cell-based; settings: PC-3; outline: as §3
[17] = target: Ribosomal protein S6 kinase alpha-1 (Homo sapiens) (UniProt Q15418); assay: Inhibition of Rsk1 at 5 uM assessed as remaining activity
Sequence of Ribosomal protein S6 kinase alpha-1 (Homo sapiens) (Q15418 whole entry): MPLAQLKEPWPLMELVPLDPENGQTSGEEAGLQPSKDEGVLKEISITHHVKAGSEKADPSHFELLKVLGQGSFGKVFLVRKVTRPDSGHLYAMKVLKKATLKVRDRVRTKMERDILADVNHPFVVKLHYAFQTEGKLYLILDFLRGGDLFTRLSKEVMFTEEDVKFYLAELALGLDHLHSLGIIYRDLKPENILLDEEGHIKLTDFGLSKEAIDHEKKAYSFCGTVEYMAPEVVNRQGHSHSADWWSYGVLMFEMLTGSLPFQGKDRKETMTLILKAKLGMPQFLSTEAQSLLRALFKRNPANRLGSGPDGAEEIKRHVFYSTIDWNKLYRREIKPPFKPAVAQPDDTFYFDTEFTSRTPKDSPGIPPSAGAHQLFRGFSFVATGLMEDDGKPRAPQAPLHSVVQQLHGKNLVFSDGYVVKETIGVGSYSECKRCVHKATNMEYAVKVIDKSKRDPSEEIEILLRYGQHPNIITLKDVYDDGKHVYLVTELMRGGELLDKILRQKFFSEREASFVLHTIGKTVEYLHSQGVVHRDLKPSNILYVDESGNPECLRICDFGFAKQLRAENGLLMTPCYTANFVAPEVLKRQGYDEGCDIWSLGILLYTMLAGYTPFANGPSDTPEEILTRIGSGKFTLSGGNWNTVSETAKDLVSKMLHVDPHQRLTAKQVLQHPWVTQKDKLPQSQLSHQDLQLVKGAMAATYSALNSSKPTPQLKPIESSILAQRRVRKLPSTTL

[18] = system: PC-3; assay: Induction of apoptosis in human PC3 cells assessed as early apoptotic cells at 3 uM by annexin V/PI staining (reference value: 5.6%); format: functional
[19] = system: PC-3; assay: Induction of change in cell cycle distribution in human PC3 cells up to 2 uM after 48 hrs by flow cytometry; format: functional, cell-based
Outline: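 Treated PC-3 cells harvested, fixed in 100% ethanol, stained 30 min at 37°C in the dark with 80 μg/mL PI, 100 μg/mL RNase, 0.1% Triton X-100. Phase distribution by flow cytometry. Mean ± SD, n = 3. Methods give 48 h exposure; the figure legend gives 24 h in 5% FBS.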

[20] = system: PrEC; assay: Antiproliferative activity against human PrEC cells at 1 to 5 uM by MTT assay; format: cell-based; outline: as §4
[21] = system: PC-3; assay: Induction of apoptosis in human PC3 cells assessed as late apoptotic cells at 4 uM by annexin V/PI staining (reference value: 9.8%); format: functional
[22] = target: Glycogen synthase kinase-3 beta (Homo sapiens) (UniProt P49841); assay: Inhibition of GSK3-beta at 5 uM assessed as remaining activity; outline: as §2
[23] = target: Proto-oncogene tyrosine-protein kinase ROS (Homo sapiens) (UniProt P08922); assay: Inhibition of Ros at 5 uM assessed as remaining activity
Sequence of Proto-oncogene tyrosine-protein kinase ROS (Homo sapiens) (P08922 whole entry): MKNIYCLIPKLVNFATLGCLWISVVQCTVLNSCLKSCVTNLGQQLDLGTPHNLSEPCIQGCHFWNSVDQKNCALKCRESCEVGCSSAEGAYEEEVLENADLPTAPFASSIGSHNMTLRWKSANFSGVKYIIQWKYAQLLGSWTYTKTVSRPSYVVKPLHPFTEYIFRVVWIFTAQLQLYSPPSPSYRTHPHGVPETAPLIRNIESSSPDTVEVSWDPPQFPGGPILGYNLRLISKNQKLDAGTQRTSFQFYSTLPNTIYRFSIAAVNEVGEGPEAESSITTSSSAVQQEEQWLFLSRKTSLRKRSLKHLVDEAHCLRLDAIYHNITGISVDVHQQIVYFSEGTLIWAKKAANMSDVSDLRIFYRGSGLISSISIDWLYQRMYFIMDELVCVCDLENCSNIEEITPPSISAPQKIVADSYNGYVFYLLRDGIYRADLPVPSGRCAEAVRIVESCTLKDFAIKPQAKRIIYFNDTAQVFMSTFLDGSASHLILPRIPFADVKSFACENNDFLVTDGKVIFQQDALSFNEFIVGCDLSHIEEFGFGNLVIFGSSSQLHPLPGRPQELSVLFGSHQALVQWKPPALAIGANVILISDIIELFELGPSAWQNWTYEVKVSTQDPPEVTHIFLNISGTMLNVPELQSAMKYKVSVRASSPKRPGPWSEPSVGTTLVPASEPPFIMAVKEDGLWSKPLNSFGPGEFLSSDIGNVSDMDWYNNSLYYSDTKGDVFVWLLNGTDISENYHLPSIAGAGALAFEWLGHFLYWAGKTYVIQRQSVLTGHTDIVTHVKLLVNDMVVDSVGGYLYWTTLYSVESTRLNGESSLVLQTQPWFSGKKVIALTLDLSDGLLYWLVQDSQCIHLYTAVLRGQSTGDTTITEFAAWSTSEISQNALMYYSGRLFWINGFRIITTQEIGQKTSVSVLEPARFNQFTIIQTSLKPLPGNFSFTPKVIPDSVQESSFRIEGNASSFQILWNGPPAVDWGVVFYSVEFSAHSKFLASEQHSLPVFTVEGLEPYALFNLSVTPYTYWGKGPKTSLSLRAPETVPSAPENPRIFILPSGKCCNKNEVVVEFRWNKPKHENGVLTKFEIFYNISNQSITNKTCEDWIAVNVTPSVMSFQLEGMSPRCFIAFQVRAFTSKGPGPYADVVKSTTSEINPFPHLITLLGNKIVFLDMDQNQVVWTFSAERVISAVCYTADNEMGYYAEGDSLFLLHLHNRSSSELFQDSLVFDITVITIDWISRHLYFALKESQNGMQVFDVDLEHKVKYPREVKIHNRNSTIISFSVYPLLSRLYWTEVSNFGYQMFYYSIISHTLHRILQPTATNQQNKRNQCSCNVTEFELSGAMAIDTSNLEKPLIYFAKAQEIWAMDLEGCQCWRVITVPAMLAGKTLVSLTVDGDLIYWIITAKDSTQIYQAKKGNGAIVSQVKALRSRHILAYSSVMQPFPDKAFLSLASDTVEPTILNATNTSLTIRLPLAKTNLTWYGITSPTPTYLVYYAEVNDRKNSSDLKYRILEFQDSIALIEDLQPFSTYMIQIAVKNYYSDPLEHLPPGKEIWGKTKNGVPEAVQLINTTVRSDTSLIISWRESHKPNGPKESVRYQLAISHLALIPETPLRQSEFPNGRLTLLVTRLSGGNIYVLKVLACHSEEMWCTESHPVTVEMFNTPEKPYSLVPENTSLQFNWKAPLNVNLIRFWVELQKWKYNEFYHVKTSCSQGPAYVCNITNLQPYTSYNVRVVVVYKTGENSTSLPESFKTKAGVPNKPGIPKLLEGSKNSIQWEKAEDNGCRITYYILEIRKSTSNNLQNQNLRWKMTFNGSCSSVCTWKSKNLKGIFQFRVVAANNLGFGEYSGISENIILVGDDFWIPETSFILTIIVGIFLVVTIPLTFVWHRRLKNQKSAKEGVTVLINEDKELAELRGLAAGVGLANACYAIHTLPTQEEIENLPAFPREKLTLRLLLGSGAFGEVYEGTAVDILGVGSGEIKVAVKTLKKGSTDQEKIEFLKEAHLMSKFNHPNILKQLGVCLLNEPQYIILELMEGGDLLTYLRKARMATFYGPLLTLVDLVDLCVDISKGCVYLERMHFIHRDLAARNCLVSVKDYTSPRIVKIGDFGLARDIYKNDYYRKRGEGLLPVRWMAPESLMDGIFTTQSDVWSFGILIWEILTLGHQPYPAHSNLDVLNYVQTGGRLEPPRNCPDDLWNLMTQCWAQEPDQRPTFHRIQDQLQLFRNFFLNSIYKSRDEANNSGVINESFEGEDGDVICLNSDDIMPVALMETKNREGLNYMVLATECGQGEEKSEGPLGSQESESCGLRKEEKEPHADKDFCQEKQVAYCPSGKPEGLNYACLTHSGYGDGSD

## CNC(=O)CCc1cc(-c2ccc(-c3ccc(C(F)(F)F)cc3)cc2)n(-c2ccc(N3CCNCC3)cc2)n1
[1]
  Activity: 6.3%
[2]
  Activity: Dose-dependent effect
[3]
  Activity: 114%
[4]
  Activity: 97%
[5]
  inhibition: Dose-dependent effect
[6]
  Activity: inactive
[7]
  inhibition (INH): Not Active
[8]
  Activity: inactive
[9]
  inhibition: Dose-dependent effect
[10]
  Activity: 100%
[11]
  Activity: Active
[12]
  IC50: 2000 nM
[13]
  Activity: Non-toxic
[14]
  Activity: Dose-dependent effect
[15]
  Activity: Active
[16]
  inhibition: inactive
[17]
  Activity: 65%
[18]
  Activity: 12.1%
[19]
  Activity: inactive
[20]
  inhibition (INH): Not Active
[21]
  Activity: 19.1%
[22]
  Activity: 142%
[23]
  Activity: 103%

Source: ChEMBL document CHEMBL1828498, “Identification and characterization of a novel integrin-linked kinase inhibitor” (J Med Chem, 2011)
